From paper PMC8167812 (Cell reports, 2021)

Legend:
Clr4-SET = Clr4-SET (Schizosaccharomyces pombe, UniProt O60016); test: Thermal shift assay, Clr4-SET; assay type: binding, fission yeast (S. pombe); conditions: without peptide, SYPRO orange, Figure S3C
Summary of the method: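 Clr4 SET domain (residues 190–490) was expressed in Rosetta E. coli and purified on Talon resin. Protein at 3 μM was mixed with 150 μM SAM in 50 mM Tris pH 8.0, 1 mM EDTA and 0.5 mM DTT, held 10 min at room temperature then 10 min on ice. SYPRO orange was added and the sample ramped 25–99 °C in 1 °C steps over 75 min. Curves were min–max normalised; samples were run in duplicate.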

TetR-Clr4 at tetO = test: ChIP analysis of TetR-Clr4 release from tetO after tetracycline addition; assay type: cell-based, fission yeast (S. pombe); conditions: tetracycline 10 μM

Clr4-SET, sequence (O60016 190-490): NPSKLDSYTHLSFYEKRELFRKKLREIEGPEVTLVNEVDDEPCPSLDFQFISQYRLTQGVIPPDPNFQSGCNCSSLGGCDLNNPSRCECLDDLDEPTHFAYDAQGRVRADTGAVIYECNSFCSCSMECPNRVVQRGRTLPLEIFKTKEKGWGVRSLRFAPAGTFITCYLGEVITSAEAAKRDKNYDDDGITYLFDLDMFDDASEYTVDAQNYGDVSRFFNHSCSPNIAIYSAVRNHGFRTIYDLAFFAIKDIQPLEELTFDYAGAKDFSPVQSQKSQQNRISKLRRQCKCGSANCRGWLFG

Compound	thermal stability of Clr4 on addition of SAM alone (Clr4-SET)	release of TetR-Clr4 from tetO (TetR-Clr4 at tetO; hht3-K9M cells, samples at 5, 10, and 20 minutes)	time in which most TetR-Clr4 is released from tetO (TetR-Clr4 at tetO; 30°C, ChIP-qPCR normalized to act1+)
C[S+](CC[C@H](N)C(=O)[O-])C[C@H]1O[C@@H](n2cnc3c(N)ncnc32)[C@H](O)[C@@H]1O (stereo partly drawn) [SAM, S-adenosyl-methionine]	greater thermal stability of Clr4		
CN(C)[C@@H]1C(O)=C(C(N)=O)C(=O)[C@@]2(O)C(O)=C3C(=O)c4c(O)cccc4[C@@](C)(O)[C@H]3C[C@@H]12 [tetracycline]		a delay in the release of TetR-Clr4	≤ 5 min
